Measurements taken from ChEMBL document CHEMBL1932946, “Design, synthesis and anticonvulsant evaluation of novel N-(4-substituted phenyl)-2-[4-(substituted) benzylidene]-hydrazinecarbothio amides” (Eur J Med Chem, 2012).
Activity calls are given as the source filed them. The calls are words filed in the database; no cut-off is given here.

How the values were obtained:
[1] = system: Mus musculus; assay: Anticonvulsant activity in albino CF-1 mouse assessed as protection against 6 Hz psychomotor seizure at 100 mg/kg, ip after 1 hr by minimal clonic seizure test; type: functional
How it was run: (§1)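 Male CF-1 albino mice (18–25 g) given compound i.p., suspended in 0.5% methyl cellulose, 100 mg/kg in screen. Four mice per time point challenged at 0.25, 0.5, 1.0, 2.0 and 4.0 h via corneal electrodes (32 mA, 3 s, 6 Hz). Protection = absence of psychomotor seizure (minimal clonic phase, automatistic behaviours). Scored as animals protected/tested.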

[2] = Octanol-phosphate buffer partition coefficient, log P of the compound at 5 mg after 24 hrs by UV spectroscopic analysis; type: physicochemical
How it was run: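 5 mg compound added to 10 mL octanol plus 10 mL phosphate buffer in a stoppered tube. Mixture shaken mechanically 24 h at room temperature, then left 6 h in a separating funnel to equilibrate.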

[3] = system: Mus musculus; assay: Anticonvulsant activity in albino CF-1 mouse assessed as protection against 6 Hz psychomotor seizure at 100 mg/kg, ip after 0.5 hrs by minimal clonic seizure test; type: functional; how it was run: as §1
[4] = system: Mus musculus; assay: Anticonvulsant activity in albino CF-1 mouse assessed as protection against 6 Hz psychomotor seizure at 100 mg/kg, ip after 2 hrs by minimal clonic seizure test; type: functional; how it was run: as §1
[5] = system: Mus musculus; assay: Neurotoxicity in albino CF-1 mouse assessed as minimum motor impairment at 300 mg/kg, ip after 0.5 hrs by rotarod test; type: toxicity, organism-based; parameters: dose 300 mg/kg, route intraperitoneal; details: in vivo
How it was run: (§2)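 Minimal motor impairment assessed in male CF-1 albino mice (18–25 g) at 0.5 and 4 h after i.p. doses of 30, 100 and 300 mg/kg, given in 0.5% methyl cellulose. Minimum dose toxic in half or more of mice recorded.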

[6] = system: Mus musculus; assay: Anticonvulsant activity in albino CF-1 mouse assessed as protection against 6 Hz psychomotor seizure at 100 mg/kg, ip after 0.25 hrs by minimal clonic seizure test; type: functional; how it was run: as §1
[7] = system: Mus musculus; assay: Neurotoxicity in albino CF-1 mouse assessed as minimum motor impairment at 300 mg/kg, ip after 4 hrs by rotarod test; type: toxicity, organism-based; parameters: dose 300 mg/kg, route intraperitoneal; details: in vivo; how it was run: as §2
[8] = system: Mus musculus; assay: Anticonvulsant activity in albino CF-1 mouse assessed as protection against 6 Hz psychomotor seizure at 100 mg/kg, ip after 4 hrs by minimal clonic seizure test; type: functional, organism-based; parameters: dose 100 mg/kg; how it was run: as §1
[9] = Neuroprotective activity in hippocampal slice assessed as protection against NMDA-induced cell death using propidium iodide staining; type: functional, tissue-based; details: Hippocampus
How it was run: (§3)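 Qualitative primary screen on organotypic hippocampal slice cultures. Cell death induced by NMDA or kainic acid, with or without test compound. Propidium iodide present in all wells; PI fluorescence intensity taken as proportional to cell death.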

[10] = Neuroprotective activity in hippocampal slice assessed as protection against kainic acid-induced cell death using propidium iodide staining; type: functional, tissue-based; details: Hippocampus; how it was run: as §3

SMILES | logP at 24 h [2] | Activity [1] | Activity ([3]; route intraperitoneal) [%] | Activity [4] | Activity [5] | Activity [6] | Activity [7] | Activity [8] | Activity [3] | Activity [9] | Activity [10] | Activity ([1]; route intraperitoneal) [%] | Activity ([4]; route intraperitoneal) [%] | Activity ([6]; route intraperitoneal) [%]
Cc1ccc(Oc2ccc(/C=N/NC(=S)Nc3ccc(F)cc3)cc2)cc1 | 5.48 | inactive | 50 | inactive | Non-toxic | Active | Non-toxic | inactive |  |  |  |  |  | 
S=C(N/N=C/c1ccc(Oc2ccccc2)cc1)Nc1ccc(Cl)cc1 | 5.64 |  |  |  | Non-toxic |  | Non-toxic |  |  |  |  |  |  | 
S=C(N/N=C/c1ccc(Oc2ccc(Cl)cc2)cc1)Nc1ccccc1 | 5.52 |  |  |  | Non-toxic |  | Non-toxic |  |  |  |  |  |  | 
O=[N+]([O-])c1ccc(Oc2ccc(/C=N/NC(=S)Nc3ccc(F)cc3)cc2)cc1 | 4.89 | Active | 50 | inactive | Non-toxic | inactive | Non-toxic | inactive |  |  |  |  |  | 
Cc1ccc(Oc2ccc(/C=N/NC(=S)Nc3ccccc3)cc2)cc1 | 5.39 |  |  |  | Non-toxic |  | Non-toxic |  |  |  |  |  |  | 
Fc1ccc(Oc2ccc(/C=N/NC(=S)Nc3ccccc3)cc2)cc1 | 5.09 | Active |  | inactive | Non-toxic | inactive | Non-toxic | inactive | inactive |  |  |  |  | 
S=C(N/N=C/c1ccc(Oc2ccc(Cl)cc2)cc1)Nc1ccc(Br)cc1 | 6.24 |  |  |  | Non-toxic |  | Non-toxic |  |  |  |  |  |  | 
O=[N+]([O-])c1ccc(Oc2ccc(/C=N/NC(=S)Nc3ccc(Cl)cc3)cc2)cc1 | 5.52 |  |  |  | Non-toxic |  | Non-toxic |  |  |  |  |  |  | 
O=[N+]([O-])c1ccc(Oc2ccc(/C=N/NC(=S)Nc3ccc(Br)cc3)cc2)cc1 | 5.68 |  |  |  | Non-toxic |  | Non-toxic |  |  |  |  |  |  | 
S=C(N/N=C/c1ccc(Oc2ccc3c(c2)OCO3)cc1)Nc1ccc(Br)cc1 | 5.52 |  |  |  | Non-toxic |  | Non-toxic |  |  |  |  |  |  | 
S=C(N/N=C/c1ccc(Oc2ccc3ccccc3c2)cc1)Nc1ccc(Cl)cc1 | 6.96 |  |  |  | Non-toxic |  | Non-toxic |  |  |  |  |  |  | 
Cc1ccc(Oc2ccc(/C=N/NC(=S)Nc3ccc(Br)cc3)cc2)cc1 | 6.17 | Active |  | inactive | Non-toxic | inactive | Non-toxic | inactive | Active |  |  |  |  | 
S=C(N/N=C/c1ccc(Oc2ccc3ccccc3c2)cc1)Nc1ccccc1 | 6.07 |  |  |  | Non-toxic |  | Non-toxic |  |  |  |  |  |  | 
Fc1ccc(Oc2ccc(/C=N/NC(=S)Nc3ccc(Br)cc3)cc2)cc1 | 5.82 | Active |  | Active | Non-toxic | inactive | Non-toxic | inactive | Active |  |  |  |  | 
S=C(N/N=C/c1ccc(Oc2ccc(Cl)cc2)cc1)Nc1ccc(Cl)cc1 | 6.2 |  |  |  | Non-toxic |  | Non-toxic |  |  |  |  |  |  | 
Fc1ccc(NC(=S)N/N=C/c2ccc(Oc3ccccc3)cc2)cc1 | 5.09 | inactive |  | inactive | Non-toxic | Active | Non-toxic | inactive | Active |  |  |  |  | 
Cc1cc(Oc2ccc(/C=N/NC(=S)Nc3ccccc3)cc2)ccc1Cl | 6.03 | inactive |  | inactive | Non-toxic | inactive | Non-toxic | inactive | Active |  |  |  |  | 
Fc1ccc(Oc2ccc(/C=N/NC(=S)Nc3ccc(Cl)cc3)cc2)cc1 | 5.84 | inactive |  | Active | Non-toxic | Active | Non-toxic | Active | Active |  |  |  |  | 
S=C(N/N=C/c1ccc(Oc2ccc(Br)cc2)cc1)Nc1ccc(Cl)cc1 | 6.37 |  |  |  | Non-toxic |  | Non-toxic |  |  |  |  |  |  | 
Cc1cc(Oc2ccc(/C=N/NC(=S)Nc3ccc(F)cc3)cc2)ccc1Cl | 6.07 | Active |  | inactive | Non-toxic | inactive | Non-toxic | inactive | Active |  |  |  |  | 
Cc1ccc(Oc2ccc(/C=N/NC(=S)Nc3ccc(Cl)cc3)cc2)cc1 | 5.97 |  |  |  | Non-toxic |  | Non-toxic |  |  |  |  |  |  | 
Cc1cc(Oc2ccc(/C=N/NC(=S)Nc3ccc(Cl)cc3)cc2)ccc1Cl | 6.59 |  |  |  | Non-toxic | inactive | Non-toxic | inactive | Active |  |  | 50 | 50 | 
Fc1ccc(NC(=S)N/N=C/c2ccc(Oc3ccc(F)cc3)cc2)cc1 | 5.19 | inactive |  | Active | Non-toxic |  | Non-toxic | inactive | Active |  |  |  |  | 50

Further lines, with some results ahead:

logP at 24 h [2] | SMILES | Activity [1] | Activity ([3]; route intraperitoneal) [%] | Activity [4] | Activity [5] | Activity [6] | Activity [7] | Activity [8] | Activity [3] | Activity [9] | Activity [10] | Activity ([1]; route intraperitoneal) [%] | Activity ([4]; route intraperitoneal) [%] | Activity ([6]; route intraperitoneal) [%]
4.9 | S=C(N/N=C/c1ccc(Oc2ccccc2)cc1)Nc1ccccc1 |  |  |  | Non-toxic |  | Non-toxic |  |  |  |  |  |  | 
4.95 | O=[N+]([O-])c1ccc(Oc2ccc(/C=N/NC(=S)Nc3ccccc3)cc2)cc1 |  |  |  | Non-toxic |  | Non-toxic |  |  |  |  |  |  | 
4.99 | Fc1ccc(NC(=S)N/N=C/c2ccc(Oc3ccc4c(c3)OCO4)cc2)cc1 |  |  |  | Non-toxic |  | Non-toxic |  |  |  |  |  |  | 
5.62 | S=C(N/N=C/c1ccc(Oc2ccc(Br)cc2)cc1)Nc1ccccc1 | Active |  | Active | Non-toxic | inactive | Non-toxic | inactive | Active |  |  |  |  | 
4.8 | S=C(N/N=C/c1ccc(Oc2ccc3c(c2)OCO3)cc1)Nc1ccccc1 |  |  |  | Non-toxic |  | Non-toxic |  |  |  |  |  |  | 
6.93 | S=C(N/N=C/c1ccc(Oc2ccc3ccccc3c2)cc1)Nc1ccc(Br)cc1 |  |  |  | Non-toxic |  | Non-toxic |  |  |  |  |  |  | 
6.38 | S=C(N/N=C/c1ccc(Oc2ccccc2)cc1)Nc1ccc(Br)cc1 | inactive |  | inactive | Non-toxic | inactive | Non-toxic | inactive | Active | inactive | inactive |  |  | 
6.2 | Fc1ccc(NC(=S)N/N=C/c2ccc(Oc3ccc4ccccc4c3)cc2)cc1 | inactive |  | Active | Non-toxic | inactive | Non-toxic | Active | inactive |  |  |  |  | 
5.54 | S=C(N/N=C/c1ccc(Oc2ccc3c(c2)OCO3)cc1)Nc1ccc(Cl)cc1 |  |  |  | Non-toxic |  | Non-toxic |  |  |  |  |  |  | 
5.88 | Fc1ccc(NC(=S)N/N=C/c2ccc(Oc3ccc(Br)cc3)cc2)cc1 | inactive |  | inactive | Non-toxic | inactive | Non-toxic | inactive | Active |  |  |  |  | 
